According to PubChem BioAssay AID463078 (The Scripps Research Institute Molecular Screening Center, 2010):
Calls of active or inactive are those of the source.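 Rule for the calls: active = fold change below the hit cutoff of 0.7; inactive = the rest.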

Target: Nuclear receptor ROR-alpha (Homo sapiens) (UniProt P35398)
Test: inhibitors of RORa reporter activity, late-stage follow-up, RORA inverse agonist project, cell-based, luminescence, assay provider (AID 463078)
Conditions: HEK293T GAL4-RORa LBD luciferase reporter, 20 h; at 10 µM; stronger effect = lower value
Outline: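 System: HEK293T cells with GAL4-RORα LBD and UAS-luciferase. Incubation: 20 h compound exposure. Control set: DMSO vehicle wells. Signal: luminescence. Repeats: six replicates per compound. Evaluation: fold change in luminescence, treated versus DMSO-treated cells, replicate-averaged. Compound: single nominal 10 µM dose per test compound.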

Nuclear receptor ROR-alpha (Homo sapiens), sequence (P35398 whole entry, looked up): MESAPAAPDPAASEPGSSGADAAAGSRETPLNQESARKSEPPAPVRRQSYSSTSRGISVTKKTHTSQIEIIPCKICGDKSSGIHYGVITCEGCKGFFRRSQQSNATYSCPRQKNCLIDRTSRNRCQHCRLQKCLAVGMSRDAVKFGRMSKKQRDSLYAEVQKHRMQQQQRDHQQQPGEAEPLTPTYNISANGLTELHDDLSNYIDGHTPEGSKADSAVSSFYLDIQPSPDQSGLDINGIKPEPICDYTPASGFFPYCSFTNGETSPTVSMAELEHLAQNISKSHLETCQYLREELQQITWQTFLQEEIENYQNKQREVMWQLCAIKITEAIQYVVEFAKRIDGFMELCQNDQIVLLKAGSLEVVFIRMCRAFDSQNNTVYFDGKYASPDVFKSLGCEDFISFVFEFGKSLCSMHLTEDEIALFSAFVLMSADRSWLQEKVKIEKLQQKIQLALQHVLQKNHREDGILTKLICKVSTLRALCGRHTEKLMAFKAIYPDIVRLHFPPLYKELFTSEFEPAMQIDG

| Compound | fold change |
| --- | --- |
| O=C(Nc1ccc(C(O)(C(F)(F)F)C(F)(F)F)cc1)c1ccccc1C(F)(F)F | 0.806 (inactive) |
| O=C(Nc1ccc(C(O)(C(F)(F)F)C(F)(F)F)cc1)c1ccc(Cl)cc1 | 1.23 (inactive) |
| O=C(Nc1ccc(C(O)(C(F)(F)F)C(F)(F)F)cc1)c1ccc(F)cc1F | 1.71 (inactive) |
| O=C(Nc1ccc(C(O)(C(F)(F)F)C(F)(F)F)cc1)c1ccc(F)cc1Cl | 1.1 (inactive) |
| O=S(=O)(Nc1ccc(C(O)(C(F)(F)F)C(F)(F)F)cc1)c1cccs1 | 0.63 |
| O=C(Nc1ccc(C(O)(C(F)(F)F)C(F)(F)F)cc1)c1c(F)cccc1F | 0.944 (inactive) |
